These results are taken from ChEMBL document CHEMBL2176949 (J Med Chem, 2012).

Structures are written as SMILES.

The target of experiment [1] is T1, Neuronal acetylcholine receptor; alpha3/beta4 (Homo sapiens, UniProt P30926+P32297). Nature of the experiment: Displacement of [3H]epibatidine from human alpha3beta4 nAChR expressed in human SH-SY5Y cells. The format is cell-based. The method in brief:
(§1)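 Binding to membranes from the cell lines: homogenised in PBS pH 7.4, spun at 40000g for 20 min at 4 °C, then incubated 2 h on ice in PBS with competitor (0.001 nM to 100 μM) and radioligand. Filters washed in ice-cold PBS and counted by scintillation. IC50 from nonlinear regression; Ki by Cheng-Prusoff. Minimum of three assays, ± SEM.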
In general terms: Displacement assays read how much labelled ligand stays bound in the presence of the test substance.

Experiment [2] has as its target T1, Neuronal acetylcholine receptor; alpha3/beta4. Nature of the experiment: Agonist activity at human alpha3beta4 nAChR expressed in human SH-SY5Y cells assessed as increase in calcium flux by FLIPR. The format is functional, cell-based. Background: Calcium flux is commonly read through the fluorescence of an indicator in the cells.
Experiment [3] addresses T2, Neuronal acetylcholine receptor; alpha4/beta2 (Homo sapiens, UniProt P17787+P43681). Nature of the experiment: Displacement of [3H]nicotine from human alpha4beta2 nAChR expressed in human SH-EP1 cells. The format is cell-based. The method in brief:
as §1

Experiment [4] addresses Neuronal acetylcholine receptor subunit alpha-7 (Homo sapiens, UniProt P36544). Description: Displacement of [3H]epibatidine from human alpha7 nAChR expressed in human HEK/RIC3 cells. Type of experiment: cell-based. The method in brief:
as §1

For experiment [5], the target named is T2, Neuronal acetylcholine receptor; alpha4/beta2. Description: Agonist activity at human alpha4beta2 nAChR high sensitivity form expressed in human SH-EP1 cells assessed as increase in calcium flux by FLIPR. The format is functional, cell-based.
Experiment [6] has the same target. Nature of the experiment: Agonist activity at human alpha4beta2 nAChR low sensitivity form expressed in human SH-EP1 cells assessed as increase in calcium flux by FLIPR relative to 10 uM nicotine. Type of experiment: functional, cell-based.
Experiment [7] addresses T1, Neuronal acetylcholine receptor; alpha3/beta4. Description: Agonist activity at human alpha3beta4 nAChR expressed in human SH-SY5Y cells assessed as increase in calcium flux by FLIPR relative to 10 uM nicotine. Type of experiment: functional, cell-based.
Experiment [8] concerns the target T2, Neuronal acetylcholine receptor; alpha4/beta2. Description: Agonist activity at human alpha4beta2 nAChR high sensitivity form expressed in human SH-EP1 cells assessed as increase in calcium flux by FLIPR relative to 10 uM nicotine. Type of experiment: functional, cell-based.
The target is the same in experiment [9]. Nature of the experiment: Agonist activity at human alpha4beta2 nAChR low sensitivity form expressed in human SH-EP1 cells assessed as increase in calcium flux by FLIPR. The format is functional, cell-based.

T1 sequence (P30926 whole entry): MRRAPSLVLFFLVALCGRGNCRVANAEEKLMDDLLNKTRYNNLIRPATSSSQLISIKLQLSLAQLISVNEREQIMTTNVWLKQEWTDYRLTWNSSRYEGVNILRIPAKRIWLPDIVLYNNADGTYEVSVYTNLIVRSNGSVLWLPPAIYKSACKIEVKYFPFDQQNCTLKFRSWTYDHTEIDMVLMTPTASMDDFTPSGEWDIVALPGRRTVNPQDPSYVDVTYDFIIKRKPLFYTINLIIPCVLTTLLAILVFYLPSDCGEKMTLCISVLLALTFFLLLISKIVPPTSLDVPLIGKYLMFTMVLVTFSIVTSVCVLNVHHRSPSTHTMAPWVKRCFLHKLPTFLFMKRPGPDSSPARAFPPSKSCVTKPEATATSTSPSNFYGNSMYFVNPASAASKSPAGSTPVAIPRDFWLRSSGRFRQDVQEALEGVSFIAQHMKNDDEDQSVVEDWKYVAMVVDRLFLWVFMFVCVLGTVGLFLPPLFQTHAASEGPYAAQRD
T1 sequence (P32297 whole entry): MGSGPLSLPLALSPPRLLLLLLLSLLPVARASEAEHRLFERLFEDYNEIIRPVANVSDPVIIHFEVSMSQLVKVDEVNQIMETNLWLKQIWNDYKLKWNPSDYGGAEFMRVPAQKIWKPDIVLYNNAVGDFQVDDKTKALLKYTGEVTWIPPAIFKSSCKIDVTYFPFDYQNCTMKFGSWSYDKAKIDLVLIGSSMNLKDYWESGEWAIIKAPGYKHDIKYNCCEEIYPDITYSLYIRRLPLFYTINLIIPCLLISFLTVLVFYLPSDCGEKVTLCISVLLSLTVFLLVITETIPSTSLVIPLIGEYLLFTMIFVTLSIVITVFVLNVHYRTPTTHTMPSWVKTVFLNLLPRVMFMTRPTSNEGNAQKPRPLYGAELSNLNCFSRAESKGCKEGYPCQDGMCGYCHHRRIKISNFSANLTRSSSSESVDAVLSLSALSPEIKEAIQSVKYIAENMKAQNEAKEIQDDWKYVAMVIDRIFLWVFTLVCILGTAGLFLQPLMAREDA
T2 sequence (P17787 whole entry): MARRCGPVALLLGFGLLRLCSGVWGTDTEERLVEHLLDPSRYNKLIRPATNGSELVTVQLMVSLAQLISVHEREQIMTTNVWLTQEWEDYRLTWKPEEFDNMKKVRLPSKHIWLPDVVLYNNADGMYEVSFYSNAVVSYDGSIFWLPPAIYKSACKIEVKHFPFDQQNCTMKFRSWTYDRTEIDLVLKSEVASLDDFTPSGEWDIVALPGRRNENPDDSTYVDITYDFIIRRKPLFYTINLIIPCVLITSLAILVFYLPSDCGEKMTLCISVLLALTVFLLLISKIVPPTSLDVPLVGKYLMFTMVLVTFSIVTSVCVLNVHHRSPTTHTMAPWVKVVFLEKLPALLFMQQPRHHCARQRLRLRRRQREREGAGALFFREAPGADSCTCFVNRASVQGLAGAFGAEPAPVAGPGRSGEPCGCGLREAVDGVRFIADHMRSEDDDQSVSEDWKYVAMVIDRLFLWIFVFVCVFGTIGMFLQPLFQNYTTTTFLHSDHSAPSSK
T2 sequence (P43681 whole entry): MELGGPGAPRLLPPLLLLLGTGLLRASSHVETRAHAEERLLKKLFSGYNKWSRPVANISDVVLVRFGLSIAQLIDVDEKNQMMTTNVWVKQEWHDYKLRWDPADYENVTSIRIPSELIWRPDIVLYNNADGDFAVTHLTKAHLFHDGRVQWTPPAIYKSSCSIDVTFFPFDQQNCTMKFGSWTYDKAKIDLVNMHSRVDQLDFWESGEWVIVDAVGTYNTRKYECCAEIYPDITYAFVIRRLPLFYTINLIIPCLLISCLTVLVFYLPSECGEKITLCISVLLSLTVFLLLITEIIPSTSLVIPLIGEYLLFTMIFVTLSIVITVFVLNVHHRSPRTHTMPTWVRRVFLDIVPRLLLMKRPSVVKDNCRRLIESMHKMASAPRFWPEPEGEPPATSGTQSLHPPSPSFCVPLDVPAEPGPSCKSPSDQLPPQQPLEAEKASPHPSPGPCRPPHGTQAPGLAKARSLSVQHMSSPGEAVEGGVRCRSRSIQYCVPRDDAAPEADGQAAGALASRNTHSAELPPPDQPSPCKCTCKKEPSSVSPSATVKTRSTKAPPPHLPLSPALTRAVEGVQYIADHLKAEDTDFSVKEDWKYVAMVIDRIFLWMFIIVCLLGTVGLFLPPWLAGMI
Chain of Neuronal acetylcholine receptor subunit alpha-7 (P36544 whole entry): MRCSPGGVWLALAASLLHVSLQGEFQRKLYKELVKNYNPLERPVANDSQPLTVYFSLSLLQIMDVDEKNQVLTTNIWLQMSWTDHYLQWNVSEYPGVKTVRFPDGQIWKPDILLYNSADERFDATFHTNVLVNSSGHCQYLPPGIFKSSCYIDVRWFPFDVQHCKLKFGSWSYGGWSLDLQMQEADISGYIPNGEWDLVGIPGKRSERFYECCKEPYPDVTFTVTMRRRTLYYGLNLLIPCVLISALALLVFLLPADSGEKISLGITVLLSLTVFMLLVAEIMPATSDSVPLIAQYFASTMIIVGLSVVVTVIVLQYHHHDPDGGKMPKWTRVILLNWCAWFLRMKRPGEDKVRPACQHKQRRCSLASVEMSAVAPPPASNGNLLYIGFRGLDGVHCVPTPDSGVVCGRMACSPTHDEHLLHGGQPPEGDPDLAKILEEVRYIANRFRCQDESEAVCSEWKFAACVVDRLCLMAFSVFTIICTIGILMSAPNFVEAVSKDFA

Take `Clc1ccc(C2=CC3CNCC(C2)C3)nn1` (stereo unspecified): the Ki – broadly, the dissociation constant of the complex between target and ligand, obtained from inhibition or displacement – in experiment [1] was 73 nM; in experiment [3], 0.4 nM; in experiment [4], 77 nM. Besides, the EC50 (usually the concentration at which the effect is half-maximal) came out at 149 nM in experiment [2], 80 nM in experiment [5] and 595 nM in [9]. In addition, the %max in experiment [6] worked out at 160%; in [7], 135%; in experiment [8], 118%.
As for `CN1CC2C=C(c3cncc(OCc4ccccc4)c3)CC(C2)C1` (stereo unspecified), the Ki in experiment [1] is 711 nM; in experiment [3], 1.7 nM; in experiment [4] it was 4540 nM.
With `N#Cc1cncc(C2=C[C@@H]3CNC[C@H](C2)C3)c1`, the values for the inhibitory constant (Ki) in experiment [1], in [3] and in [4] were 17 nM, 0.3 nM and 79 nM, respectively. For the same compound, the EC50 in experiment [2] is 447 nM; in experiment [5], 107 nM; in [9], 343 nM. Besides, the figures for the %max in experiment [6], in experiment [7] and in experiment [8] were 89%, 144% and 92%, respectively.
For `COc1ccc(Oc2cncc(C3=CC4CNCC(C3)C4)c2)cc1` (stereo unspecified), the inhibition constant (Ki) in experiment [1] is 27 nM; in [3], 1.4 nM; in experiment [4], 23 nM.
Turning to `C1=C(c2cncnc2)CC2CNCC1C2` (stereo unspecified), the inhibition constant Ki in experiment [1] stood at 58 nM; in [3] it was 0.2 nM; in experiment [4] it was 19 nM. Moreover, the EC50 came out at 198 nM in experiment [2], 240 nM in [5] and 162 nM in [9]. Besides, the %max in [6] worked out at 145%; in experiment [7] it was 147%; in experiment [8], 116%.
`C1=C(c2ccc3nccnc3c2)CC2CNCC1C2` (stereo unspecified): the Ki in experiment [1] was 5740 nM; in [3] it was 85 nM; in experiment [4], above 10000 nM.
Regarding `C1=C(c2ccc(-c3ccccc3)nc2)CC2CNCC1C2` (stereo unspecified), the inhibitory constant (Ki) in [1] was 507 nM; in experiment [3], 105 nM; in [4], 590 nM. In addition, the figures for the EC50 in [2], in experiment [5] and in experiment [9] were 10900 nM, above 10000 nM and 9660 nM, respectively. The %max is 18% in [6], 17% in experiment [7] and 19% in experiment [8].
With `COc1cncc(C2=CC3CC(C2)CN(C)C3)c1` (stereo unspecified), the results for the Ki in experiment [1], in [3] and in experiment [4] were 596 nM, 0.6 nM and 605 nM, respectively. For the same compound, the EC50 in experiment [2] amounted to 3640 nM; in [5], 2660 nM; in experiment [9], 5130 nM. Besides, the values for the %max in [6], in experiment [7] and in experiment [8] were 15%, 27% and 19%, respectively.
Regarding `Fc1ccc(C2=CC3CNCC(C2)C3)cn1` (stereo unspecified), the values for the inhibitory constant (Ki) in experiment [1], in experiment [3] and in experiment [4] were 28 nM, 0.4 nM and 20 nM, respectively. The half-maximal effective concentration (EC50) in experiment [2] came to 99 nM; in [5], 85 nM; in experiment [9], 85 nM. Further, the results for the %max in [6], in experiment [7] and in experiment [8] were 136%, 140% and 104%, respectively.
As to `Fc1cncc(C2=C[C@H]3CNC[C@@H](C2)C3)c1`, the values for the inhibitory constant (Ki) in experiment [1], in experiment [3] and in experiment [4] were 8.3 nM, 0.2 nM and 3.3 nM, respectively. Also, the EC50 came to 155 nM in experiment [2], 29 nM in experiment [5] and 50 nM in experiment [9]. Further, the %max stood at 119% in experiment [6], 140% in [7] and 100% in experiment [8].
For the compound `N#Cc1cncc(C2=C[C@H]3CNC[C@@H](C2)C3)c1`, the Ki in experiment [1] came to 15 nM; in experiment [3], 0.3 nM; in experiment [4], 73 nM. Moreover, the concentration for a half-maximal effect (EC50) in experiment [2] is 355 nM; in experiment [5] it was 256 nM; in experiment [9] it was 4190 nM. In addition, the figures for the %max in experiment [6], in experiment [7] and in [8] were 88%, 136% and 95%, respectively.
Turning to `Fc1cncc(C2=CC3CNCC(C2)C3)c1` (stereo unspecified), the inhibition constant (Ki) in experiment [1] was 39 nM; in [3], 0.3 nM; in [4] it was 3.6 nM.
As for `COc1cccc(Oc2cncc(C3=CC4CNCC(C3)C4)c2)c1` (stereo unspecified), the figures for the Ki in experiment [1], in experiment [3] and in [4] were 15 nM, 0.9 nM and 13 nM, respectively.
For `Clc1cccc(Oc2cncc(C3=CC4CNCC(C3)C4)c2)c1` (stereo unspecified), in that order: 22 nM, 1 nM and 13 nM.
For the compound `CN1CC2C=C(c3cncc(Oc4ccccc4)c3)CC(C2)C1` (stereo unspecified), the Ki stood at 8.2 nM in experiment [1], 1.3 nM in experiment [3] and 17 nM in experiment [4]. Also, the concentration for a half-maximal effect (EC50) in experiment [2] was 100 nM; in [5], 183 nM; in experiment [9], above 10000 nM. Besides, the %max stood at 9.5% in [6], 103% in experiment [7] and 42% in [8].
Regarding `CN1CC2C=C(c3cncc(F)c3)CC(C2)C1` (stereo unspecified), the inhibition constant (Ki) in experiment [1] stood at 1640 nM; in [3], 13 nM; in experiment [4] it was 1010 nM.
Regarding `N#Cc1ccncc1C1=CC2CNCC(C1)C2` (stereo unspecified), the Ki in experiment [1] turned out to be 103 nM; in experiment [3], 2.8 nM; in [4] it was 330 nM. Besides, the figures for the EC50 in [2], in experiment [5] and in [9] were 166 nM, 3250 nM and above 10000 nM, respectively. Besides, the values for the %max in [6], in [7] and in experiment [8] were 27%, 130% and 55%, respectively.
`CN1CC2C=C(c3cnccc3C#N)CC(C2)C1` (stereo unspecified): the Ki in experiment [3] stood at 3420 nM; in [4], 4850 nM.
Regarding `CN1CC2C=C(c3ccc(F)nc3)CC(C2)C1` (stereo unspecified), the figures for the inhibitory constant (Ki) in [1], in experiment [3] and in [4] were 1300 nM, 18 nM and 1300 nM, respectively. For the same compound, the EC50 in experiment [2], in [5] and in experiment [9] was above 10000 nM in each case. Besides, the %max came out at 9.4% in experiment [6], 25% in [7] and 22% in experiment [8].
Consider `Clc1ccncc1C1=CC2CNCC(C1)C2` (stereo unspecified), for which the inhibitory constant (Ki) in [1] was 128 nM; in experiment [3], 3 nM; in experiment [4] it was 33 nM. For the same compound, the figures for the concentration giving a half-maximal response (EC50) in experiment [2], in experiment [5] and in experiment [9] were 377 nM, 2000 nM and above 10000 nM, respectively. Moreover, the %max in [6] is 12.8%; in [7], 105%; in experiment [8] it was 46%.
For the compound `C1=C(c2cccnc2)CC2CNCC1C2` (racemic), the Ki is 12 nM in experiment [1], 0.2 nM in experiment [3] and 4 nM in [4].
For `Clc1ccccc1Oc1cncc(C2=CC3CNCC(C2)C3)c1` (stereo unspecified), in that order: 26 nM, 0.9 nM and 39 nM.
The matching figures for `CN1CC2C=C(c3cncc(Cl)c3)CC(C2)C1` (stereo unspecified): 1830 nM, 9.6 nM and 8010 nM.
The matching figures for `CNCC/C=C/c1cccnc1` [RIVANICLINE]: 5400 nM, 26 nM and 8000 nM.
Regarding `COc1cc(C2=CC3CNCC(C2)C3)cnc1Cl` (stereo unspecified), the figures for the Ki in [1], in experiment [3] and in [4] were 7 nM, 0.4 nM and 111 nM, respectively.
The matching figures for `CN1CC2C=C(c3cncc(C#N)c3)CC(C2)C1` (stereo unspecified): 4500 nM, 24 nM and above 10000 nM.
For `COc1ccc(C2=CC3CNCC(C2)C3)cn1` (stereo unspecified), the Ki was 328 nM in experiment [1], 0.4 nM in experiment [3] and 1850 nM in experiment [4].
For `c1cncc(N2CC3CNCC(C3)C2)c1`, in that order: 6.6 nM, 0.1 nM and 1.6 nM.
For `Fc1ccc(Oc2cncc(C3=CC4CNCC(C3)C4)c2)cc1` (stereo unspecified), in that order: 31 nM, 0.6 nM and 7.2 nM.
On to `CN1CC2C=C(c3cnccc3Cl)CC(C2)C1` (stereo unspecified), for which the inhibition constant (Ki) in [1] was found to be 7230 nM; in [3] it was 1160 nM; in experiment [4] it was 1420 nM.
Turning to `FC(F)(F)c1cncc(C2=CC3CNCC(C2)C3)c1` (stereo unspecified), the Ki in experiment [1] came to 79 nM; in experiment [3], 0.7 nM; in [4], 641 nM.
In the case of `N#Cc1cncc(C2=CC3CNCC(C2)C3)c1` (stereo unspecified), the inhibition constant Ki in experiment [1] stood at 47 nM; in experiment [3] it was 0.6 nM; in [4] it was 160 nM.
In the case of `Clc1ccc(Oc2cncc(C3=CC4CNCC(C3)C4)c2)cc1` (stereo unspecified), the inhibitory constant (Ki) stood at 40 nM in experiment [1], 1.9 nM in experiment [3] and 23 nM in [4].
The matching figures for `C1=C(c2cncc(OCc3ccccc3)c2)CC2CNCC1C2` (stereo unspecified): 44 nM, 0.7 nM and 43.9 nM.
For `COc1cc(C2=CC3CC(C2)CN(C)C3)cnc1Cl` (stereo unspecified), in that order: 1430 nM, 4.4 nM and 7570 nM.
The matching figures for `COc1ccccc1Oc1cncc(C2=CC3CNCC(C2)C3)c1` (stereo unspecified): 56 nM, 1 nM and 30 nM.
In the case of `C1=C(c2ccncc2)CC2CNCC1C2` (stereo unspecified), the results for the inhibitory constant (Ki) in experiment [1], in experiment [3] and in experiment [4] were 459 nM, 56 nM and above 10000 nM, respectively.
Regarding `Clc1cncc(C2=CC3CNCC(C2)C3)c1` (stereo unspecified), the Ki in experiment [1] came out at 40 nM; in [3], 0.4 nM; in [4] it was 15 nM.
For `C1=C(c2cnccn2)CC2CNCC1C2` (stereo unspecified), in that order: 828 nM, 1.1 nM and 281 nM.
For `CN1CC2C=C(c3ccc(Cl)nc3)CC(C2)C1` (stereo unspecified), in that order: 986 nM, 22 nM and 6530 nM.
